Test results published in ChEMBL document CHEMBL2380289, “Ligand based approach to L-type calcium channel by imidazo[2,1-b]thiazole-1,4-dihydropyridines: from heart activity to brain affinity” (J Med Chem, 2013).

Legend:
[1] = Displacement of [3H]-PN200-110 from L-type calcium channel dihydropyridine binding site in Wistar rat cortex homogenate after 60 mins by liquid scintillation spectometric analysis; type: tissue-based
Procedure, shortened: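 Competition binding on rat cortex homogenate with (+)-[5-methyl-3H]PN200-110. Compounds are dissolved in DMSO as 10⁻² M stocks and diluted in buffer. Six displacer concentrations are tested, each in triplicate. IC50 is obtained by −log probit analysis and Ki by the Prusoff method. Values are mean ± SEM of 3−5 separate experiments done in triplicate.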

Rattus norvegicus = species on record: Rattus norvegicus; assay: Displacement of [3H]-PN200-110 from L-type calcium channel dihydropyridine binding site in Wistar rat cortex homogenate at 100 uM after 60 mins by liquid scintillation spectometric analysis relative to control; type: tissue-based
Procedure, shortened: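 Binding on rat cortex homogenate using (+)-[5-methyl-3H]PN200-110. The read-out is percent of maximal radioligand displacement at 100 μM test compound. Compounds are made up as 10⁻² M DMSO stocks and diluted in buffer. Values are from 3−5 separate experiments done in triplicate.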

[2] = Displacement of [3H]-PN200-110 from voltage-gated calcium channel subunit alpha Cav1.2a (unknown origin) expressed in HEK293 cells after 90 mins by liquid scintillation counting analysis; type: cell-based, Homo sapiens
Procedure, shortened: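 Intact HEK-293 cells stably transfected with a rabbit Cav1.2a (α1c-a) plasmid are used. They are incubated with 0.5 nM (+)-[5-methyl-3H]PN200-110 plus competitor at 0.001−100 μM, from 10⁻² M DMSO stocks diluted in buffer. IC50 values are given as mean ± SEM.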

[3] = Displacement of [3H]-PN200-110 from L-type calcium channel in Hartley guinea pig ventricular membrane […] after 90 mins; design: species or system Cavia porcellus
Cavia porcellus [4] = species on record: Cavia porcellus; assay: Displacement of [3H]-PN200-110 from L-type calcium channel in Hartley guinea pig ventricular membrane […] after 90 mins relative to control
[5] = Displacement of [3H]-PN200-110 from L-type calcium channel in Hartley guinea pig atrial membrane after 90 mins; type: cell membranes, Cavia porcellus, Cardiac atrium
Procedure, shortened: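 Guinea pig atrial membranes are labelled at the 1,4-DHP site with (+)-[5-methyl-3H]PN200-110 at 0.5 nM. Competitor is added over 0.001−100 μM from 10⁻² M DMSO stocks diluted in buffer. Results are given as IC50 and Ki, mean ± SEM. Student's t-test is applied with P<0.001.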

Cavia porcellus [6] = species on record: Cavia porcellus; assay: Displacement of [3H]-PN200-110 from L-type calcium channel in Hartley guinea pig atrial membrane at 100 uM after 90 mins relative to control; type: cell membranes; details: Cardiac atrium
Ileum [7] = assay: Relaxant activity in potassium depolarized guinea pig ileum longitudinal smooth muscle assessed as inhibition of calcium-induced contraction; type: functional, tissue-based; details: Cavia porcellus
Procedure, shortened: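 K⁺-depolarized (80 mM) guinea pig ileum longitudinal smooth muscle is used. Calcium-induced contraction is measured with cumulative compound addition.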

Ileum [8] = assay: Relaxant activity in potassium depolarized guinea pig ileum longitudinal smooth muscle assessed as inhibition of calcium-induced contraction at 10^-7 M relative to control; type: functional, Cavia porcellus; design: scale not given: the % may be the effect or the level left
Aorta [9] = assay: Relaxant activity in potassium depolarized guinea pig aortic strips assessed as inhibition of calcium-induced contraction at 10^-4 M relative to control; type: functional, Cavia porcellus; design: scale not given: the % may be the effect or the level left
Procedure, shortened: (§1)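 Guinea pig aortic strips and ileum longitudinal smooth muscle are depolarized with 80 mM K⁺. The read-out is percent inhibition of calcium-induced contraction. Aorta is tested at 10⁻⁴ M and ileum at 10⁻⁵ M.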

[10] = Negative chronotropic activity in guinea pig right atrium assessed as decrease in atrial rate; type: functional, tissue-based; details: Cavia porcellus, Cardiac atrium
Procedure, shortened: (§2)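 Isolated guinea pig atria are used, with left atria driven at 1 Hz. Compounds are added cumulatively. EC50 is derived from log concentration−response curves by Litchfield–Wilcoxon probit analysis, n = 6−7. EC50 is not calculated when the maximal effect is below 50%.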

[11] = Negative chronotropic activity in guinea pig right atrium assessed as decrease in atrial rate at 5x10'-6 M relative to control; type: functional, Cavia porcellus, Cardiac atrium; design: scale not given: the % may be the effect or the level left
[12] = Negative inotropic activity in guinea pig left atrium assessed as decrease in developed tension at 10^-4 M relative to control; type: functional, Cavia porcellus, Cardiac atrium; design: scale not given: the % may be the effect or the level left
HEK293 = assay: Displacement of [3H]-PN200-110 from voltage-gated calcium channel subunit alpha Cav1.2a (unknown origin) expressed in HEK293 cells at 100 uM after 90 mins by liquid scintillation counting analysis relative to control; type: cell-based; details: Homo sapiens
Ileum [13] = assay: Relaxant activity in potassium depolarized guinea pig ileum longitudinal smooth muscle assessed as inhibition of calcium-induced contraction at 10^-5 M relative to control; type: functional, Cavia porcellus; design: scale not given: the % may be the effect or the level left; procedure, shortened: as §1
[14] = Negative chronotropic activity in guinea pig right atrium assessed as decrease in atrial rate at 10^-4 M relative to control; type: functional, Cavia porcellus, Cardiac atrium; design: scale not given: the % may be the effect or the level left
Procedure, shortened: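 The read-out is decrease in rate of spontaneously beating isolated guinea pig right atrium at 10⁻⁴ M. It is expressed as percent change from control, n = 7−8.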

[15] = Negative inotropic activity in guinea pig left atrium assessed as decrease in developed tension at 10^-6 M relative to control; type: functional, Cavia porcellus, Cardiac atrium; design: scale not given: the % may be the effect or the level left
Ileum [16] = assay: Relaxant activity in potassium depolarized guinea pig ileum longitudinal smooth muscle assessed as inhibition of calcium-induced contraction at 5x10'-6 M relative to control; type: functional, Cavia porcellus; design: scale not given: the % may be the effect or the level left
Ileum [17] = assay: Relaxant activity in potassium depolarized guinea pig ileum longitudinal smooth muscle assessed as inhibition of calcium-induced contraction at 5x10'-7 M relative to control; type: functional, Cavia porcellus; design: scale not given: the % may be the effect or the level left
[18] = Negative chronotropic activity in guinea pig right atrium assessed as decrease in atrial rate at 10^-5 M relative to control; type: functional, Cavia porcellus, Cardiac atrium; design: scale not given: the % may be the effect or the level left
[19] = Negative inotropic activity in guinea pig left atrium assessed as decrease in developed tension; type: functional, tissue-based; details: Cavia porcellus, Cardiac atrium; procedure, shortened: as §2
[20] = Negative inotropic activity in guinea pig left atrium assessed as decrease in developed tension at 10^-5 M relative to control; type: functional, Cavia porcellus, Cardiac atrium; design: scale not given: the % may be the effect or the level left
Aorta [21] = assay: Relaxant activity in potassium depolarized guinea pig aortic strips assessed as inhibition of calcium-induced contraction at 5x10'-5 M relative to control; type: functional, Cavia porcellus; design: scale not given: the % may be the effect or the level left
[22] = Selectivity ratio of EC50 for negative chronotropic activity in guinea pig right atrium to EC50 for negative inotropic activity in guinea pig left atrium; type: functional, Cavia porcellus, Cardiac atrium
Ileum [23] = assay: Relaxant activity in potassium depolarized guinea pig ileum longitudinal smooth muscle assessed as inhibition of calcium-induced contraction at 5x10'-5 M relative to control; type: functional, Cavia porcellus; design: scale not given: the % may be the effect or the level left
[24] = Negative chronotropic activity in guinea pig right atrium assessed as decrease in atrial rate at 5x10'-5 M relative to control; type: functional, Cavia porcellus, Cardiac atrium; design: scale not given: the % may be the effect or the level left
Ileum [25] = assay: Relaxant activity in potassium depolarized guinea pig ileum longitudinal smooth muscle assessed as inhibition of calcium-induced contraction at 10^-4 M relative to control; type: functional, Cavia porcellus; design: scale not given: the % may be the effect or the level left

SMILES	IC50 [1] [µM]	Ki [1] [µM]	%max (Rattus norvegicus) [%]	IC50 [3] [µM]	Ki [3] [µM]	%max (Cavia porcellus [4]) [%]	IC50 [5] [µM]	Ki [5] [µM]	%max (Cavia porcellus [6]) [%]	IC50 (Ileum [7]) [µM]	EC50 [10] [µM]	Activity (Aorta [9]) [%]	%max (HEK293) [%]	other results
COC(=O)C1=C(C)NC(C)=C(C(=O)OC)C1c1c(-c2ccccn2)nc2sc(C)cn12										2.81	39.9	13		Activity (Ileum [13]): 78%; Activity [14]: 72%; Activity [15]: 42%
COC(=O)C1=C(C)NC(C)=C(C(=O)OC)C1c1c(Cl)nc2sc(C)cn12	1020	340	60			< 50	0.12	0.042	95				< 50	
CCCc1cn2c(C3C(C(=O)OC)=C(C)NC(C)=C3C(=O)OC)c(-c3c(OC)ccc(OC)c3[N+](=O)[O-])nc2s1				3.32	1.16	50	0.065	0.023	53				55	IC50 [2]: 0.0044 µM; Ki [2]: 0.0016 µM
COC(=O)C1=C(C)NC(C)=C(C(=O)OC)C1c1c(-c2cccs2)nc2sc(C)cn12										1.37	40.5	9		Activity (Ileum [16]): 81%; Activity [14]: 70%; Activity [15]: 40%
COC(=O)C1=C(C)NC(C)=C(C(=O)OC)C1c1c(Cl)nc2scc(C)n12	106	34.7	52											
COC(=O)C1=C(C)NC(C)=C(C(=O)OC)C1c1c(-c2ccsc2)nc2sc(C)cn12										3.52	2.3	6		Activity (Ileum [13]): 74%; Activity [14]: 85%; Activity [12]: 12%
COC(=O)C1=C(C)NC(C)=C(C(=O)OC)C1c1c(C(F)(F)F)nc2sccn12	1.65	0.52	75											
COC(=O)C1=C(C)NC(C)=C(C(=O)OC)C1c1c(-c2cccnc2)nc2sc(C)cn12	0.1	0.059	70			< 50	0.022	0.0048	52	16	12.5		< 50	Activity (Ileum [23]): 83%; Activity (Aorta [21]): 19%; Activity [24]: 86%; Activity [15]: 18%
COC(=O)C1=C(C)NC(C)=C(C(=O)OC)C1c1c(-c2c(Cl)csc2Cl)nc2sccn12										0.18	2.16			Activity (Ileum [17]): 95%; Activity (Aorta [21]): 22%; Ratio EC50 [22]: 47; Activity [11]: 77%; Activity [12]: 74%; EC50 [19]: 0.046 µM
COC(=O)C1=C(C)NC(C)=C(C(=O)OC)C1c1c(-c2ccncc2)nc2sc(C)cn12										9.69	7.49	4		Activity (Ileum [25]): 97%; Activity [24]: 93%; Activity [15]: 44%

Second part, led by results:

IC50 [1] [µM]	Ki [1] [µM]	%max (Rattus norvegicus) [%]	IC50 [3] [µM]	Ki [3] [µM]	%max (Cavia porcellus [4]) [%]	IC50 [5] [µM]	Ki [5] [µM]	%max (Cavia porcellus [6]) [%]	IC50 (Ileum [7]) [µM]	EC50 [10] [µM]	SMILES	Activity (Aorta [9]) [%]	%max (HEK293) [%]	other results
1.03	0.74	53	2.05	0.74	70	0.24	0.052	60	0.0023	1.06	COC(=O)C1=C(C)NC(C)=C(C(=O)OC)C1c1c(-c2ccsc2)nc2sccn12	11	65	IC50 [2]: 0.49 µM; Ki [2]: 0.15 µM; Activity (Ileum [8]): 85%; Activity [11]: 87%; Activity [12]: 47%
1.21	0.41	79	0.84	0.31	60	0.25	0.09	54			COC(=O)C1=C(C)NC(C)=C(C(=O)OC)C1c1c(-c2cc(OC)cc(OC)c2)nc2sccn12		50	IC50 [2]: 0.61 µM; Ki [2]: 0.19 µM
38.6	13.9	52			< 50	0.14	0.049	91			COC(=O)C1=C(C)NC(C)=C(C(=O)OC)C1c1c(-c2ccccc2C(F)(F)F)nc2sccn12		< 50	
0.24	0.17	98	1.43	0.51	91	0.078	0.017	76	0.046	2.63	CCOC(=O)C1=C(C)NC(C)=C(C(=O)OCC)C1c1c(-c2cc(OC)ccc2OC)nc2sccn12	29	94	IC50 [2]: 0.86 µM; Ki [2]: 0.3 µM; Activity (Ileum [17]): 85%; Activity [18]: 88%; Activity [12]: 93%; EC50 [19]: 1.16 µM
0.21	0.16	56			< 50	0.12	0.044	65			COC(=O)C1=C(C)NC(C)=C(C(=O)OC)C1c1c(-c2cc(OC)ccc2OC)nc2sccn12		< 50	
									3.55	28.4	COC(=O)C1=C(C)NC(C)=C(C(=O)OC)C1c1c(-c2cccnc2)nc2sccn12	36		Activity (Ileum [13]): 91%; Activity [14]: 98%; Activity [20]: 25%
0.99	0.33	90	0.45	0.16	96	0.29	0.09	92			COC(=O)C1=C(C)NC(C)=C(C(=O)OC)C1c1c(-c2cccc(OC)c2)nc2sccn12		< 50	
									2.57	24.4	COC(=O)C1=C(C)NC(C)=C(C(=O)OC)C1c1c(-c2ccccn2)nc2sccn12			Activity (Ileum [13]): 87%; Activity (Aorta [21]): 28%; Ratio EC50 [22]: 45; Activity [14]: 71%; Activity [20]: 58%; EC50 [19]: 0.54 µM
									0.96		COC(=O)C1=C(C)NC(C)=C(C(=O)OC)C1c1c(-c2ccncc2)nc2sccn12	14		Activity (Ileum [16]): 90%; Activity [18]: 25%; Activity [15]: 46%
0.35	0.11	77	0.046	0.016	93	0.39	0.14	50			COC(=O)C1=C(C)NC(C)=C(C(=O)OC)C1c1c(-c2ccc(OC)c(OC)c2)nc2sccn12		55	IC50 [2]: 0.062 µM; Ki [2]: 0.023 µM
